From ChEMBL document CHEMBL3627681, “Synthesis and biological evaluation of 1,3-diaryl pyrazole derivatives as potential antibacterial and anti-inflammatory agents” (2015)
Converted amounts (≈) assume the structure as drawn.

What follows are compounds tested on Staphylococcus aureus (assay: Antibacterial activity against Staphylococcus aureus 209 after 24 hrs by two-fold serial dilution method). Details: Staphylococcus aureus, 209, 24 h.
Type: functional
In short: (§1)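 Broth microdilution in Mueller-Hinton broth. Bacteria grown to mid-log phase, diluted 1000-fold, and inoculated at 10⁵ CFU/mL. Test compounds in DMSO, final DMSO not above 0.05%, final concentrations 64-0.5 µg/mL. Incubation 24 h at 37 °C, growth read as absorbance at 650 nm. MIC taken as the lowest concentration giving complete growth inhibition. Run three times.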
With `Cc1ccc(-c2nn(-c3ccc([N+](=O)[O-])cc3[N+](=O)[O-])cc2/C=N/NC(=O)c2ccco2)cc1` the MIC was greater than 64 µg/mL. For `O=C(N/N=C/c1cn(-c2ccc([N+](=O)[O-])cc2[N+](=O)[O-])nc1-c1ccccc1Br)c1ccco1`, the MIC was greater than 64 µg/mL. In the case of `N=C(N)N/N=C/c1cn(-c2ccc([N+](=O)[O-])cc2[N+](=O)[O-])nc1-c1ccccc1Cl`, the MIC is reported as 8 µg/mL (≈ 18.7 µM).

The compounds below were run on Staphylococcus aureus (assay: Antibacterial activity against Staphylococcus aureus 503 after 24 hrs by two-fold serial dilution method). Details: Staphylococcus aureus, 503, 24 h.
Type: functional
In short: as §1
In the case of `Cc1ccc(-c2nn(-c3ccc([N+](=O)[O-])cc3[N+](=O)[O-])cc2/C=N/NC(=O)c2ccco2)cc1`, the MIC is reported as greater than 64 µg/mL. With `O=C(N/N=C/c1cn(-c2ccc([N+](=O)[O-])cc2[N+](=O)[O-])nc1-c1ccccc1Br)c1ccco1` the MIC was greater than 64 µg/mL. With `N=C(N)N/N=C/c1cn(-c2ccc([N+](=O)[O-])cc2[N+](=O)[O-])nc1-c1ccccc1Cl` the MIC was 4 µg/mL (≈ 9.33 µM).

These compounds were tested on Candida albicans (assay: Antifungal activity against Candida albicans 7535 by two-fold serial dilution method). Details: not given.
Type: functional
Work on `Cc1ccc(-c2nn(-c3ccc([N+](=O)[O-])cc3[N+](=O)[O-])cc2/C=N/NC(=O)c2ccco2)cc1` yielded an MIC greater than 64 µg/mL. `O=C(N/N=C/c1cn(-c2ccc([N+](=O)[O-])cc2[N+](=O)[O-])nc1-c1ccccc1Br)c1ccco1` showed an MIC greater than 64 µg/mL. Compound `N=C(N)N/N=C/c1cn(-c2ccc([N+](=O)[O-])cc2[N+](=O)[O-])nc1-c1ccccc1Cl` has an MIC of 2 µg/mL (≈ 4.66 µM).

The compounds below were run on Escherichia coli (assay: Antibacterial activity against Escherichia coli KCTC 1924 after 24 hrs by two-fold serial dilution method). Details: KCTC 1924, 24 h.
Type: functional
In short: (§2)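 Broth microdilution in Mueller-Hinton broth over final concentrations of 64–0.5. Bacteria were grown to mid-log phase and diluted 1000-fold, then inoculated at 10⁵ CFU/mL. Compounds were dissolved in DMSO, with final DMSO at most 0.05%. Plates were incubated 24 h at 37 °C and growth read as absorbance at 650 nm. MIC is the concentration giving complete growth inhibition. Three independent runs.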
`Cc1ccc(-c2nn(-c3ccc([N+](=O)[O-])cc3[N+](=O)[O-])cc2/C=N/NC(=O)c2ccco2)cc1` was tested, and the MIC was greater than 64 µg/mL. Work on `O=C(N/N=C/c1cn(-c2ccc([N+](=O)[O-])cc2[N+](=O)[O-])nc1-c1ccccc1Br)c1ccco1` yielded an MIC greater than 64 µg/mL. In the case of `N=C(N)N/N=C/c1cn(-c2ccc([N+](=O)[O-])cc2[N+](=O)[O-])nc1-c1ccccc1Cl`, the MIC is reported as 4 µg/mL (≈ 9.33 µM).

The compounds below were run on Staphylococcus aureus (assay: Antibacterial activity against methicillin-resistant Staphylococcus aureus CCARM 3506 after 24 hrs by two-fold serial dilution method). Details: CCARM 3506, 24 h.
Type: functional
In short: as §1
`Cc1ccc(-c2nn(-c3ccc([N+](=O)[O-])cc3[N+](=O)[O-])cc2/C=N/NC(=O)c2ccco2)cc1` gave an MIC greater than 64 µg/mL. Compound `O=C(N/N=C/c1cn(-c2ccc([N+](=O)[O-])cc2[N+](=O)[O-])nc1-c1ccccc1Br)c1ccco1` has an MIC greater than 64 µg/mL. Compound `N=C(N)N/N=C/c1cn(-c2ccc([N+](=O)[O-])cc2[N+](=O)[O-])nc1-c1ccccc1Cl` has an MIC of 4 µg/mL (≈ 9.33 µM).

Each compound was assayed on Staphylococcus aureus (assay: Antibacterial activity against quinolone-resistant Staphylococcus aureus CCARM 3519 after 24 hrs by two-fold serial dilution method). Details: CCARM 3519, 24 h.
Type: functional
In short: as §1
`Cc1ccc(-c2nn(-c3ccc([N+](=O)[O-])cc3[N+](=O)[O-])cc2/C=N/NC(=O)c2ccco2)cc1` was tested, and the MIC was greater than 64 µg/mL. For `O=C(N/N=C/c1cn(-c2ccc([N+](=O)[O-])cc2[N+](=O)[O-])nc1-c1ccccc1Br)c1ccco1`, the MIC was greater than 64 µg/mL. `N=C(N)N/N=C/c1cn(-c2ccc([N+](=O)[O-])cc2[N+](=O)[O-])nc1-c1ccccc1Cl` gave an MIC of 8 µg/mL (≈ 18.7 µM).

The compounds below were run on Staphylococcus aureus (assay: Antibacterial activity against methicillin-resistant Staphylococcus aureus CCARM 3167 after 24 hrs by two-fold serial dilution method). Details: CCARM 3167, 24 h.
Type: functional
In short: as §1
In the case of `Cc1ccc(-c2nn(-c3ccc([N+](=O)[O-])cc3[N+](=O)[O-])cc2/C=N/NC(=O)c2ccco2)cc1`, the MIC is reported as greater than 64 µg/mL. `O=C(N/N=C/c1cn(-c2ccc([N+](=O)[O-])cc2[N+](=O)[O-])nc1-c1ccccc1Br)c1ccco1` showed an MIC greater than 64 µg/mL. `N=C(N)N/N=C/c1cn(-c2ccc([N+](=O)[O-])cc2[N+](=O)[O-])nc1-c1ccccc1Cl` showed an MIC of 4 µg/mL (≈ 9.33 µM).

The compounds below were run on Pseudomonas aeruginosa (assay: Antibacterial activity against Pseudomonas aeruginosa 2004 after 24 hrs by two-fold serial dilution method). Details: Pseudomonas aeruginosa, 2004, 24 h.
Type: functional
In short: as §2
For `Cc1ccc(-c2nn(-c3ccc([N+](=O)[O-])cc3[N+](=O)[O-])cc2/C=N/NC(=O)c2ccco2)cc1`, the MIC was greater than 64 µg/mL. Compound `O=C(N/N=C/c1cn(-c2ccc([N+](=O)[O-])cc2[N+](=O)[O-])nc1-c1ccccc1Br)c1ccco1` has an MIC greater than 64 µg/mL. For `N=C(N)N/N=C/c1cn(-c2ccc([N+](=O)[O-])cc2[N+](=O)[O-])nc1-c1ccccc1Cl`, the MIC was greater than 64 µg/mL.

What follows are compounds tested on Salmonella typhimurium (assay: Antibacterial activity against Salmonella typhimurium 2421 after 24 hrs by two-fold serial dilution method). Details: Salmonella enterica, 2421, 24 h.
Type: functional, Salmonella enterica subsp. enterica serovar Typhimurium
In short: as §2
In the case of `Cc1ccc(-c2nn(-c3ccc([N+](=O)[O-])cc3[N+](=O)[O-])cc2/C=N/NC(=O)c2ccco2)cc1`, the MIC is reported as greater than 64 µg/mL. For `O=C(N/N=C/c1cn(-c2ccc([N+](=O)[O-])cc2[N+](=O)[O-])nc1-c1ccccc1Br)c1ccco1`, the MIC was greater than 64 µg/mL. Compound `N=C(N)N/N=C/c1cn(-c2ccc([N+](=O)[O-])cc2[N+](=O)[O-])nc1-c1ccccc1Cl` has an MIC of 8 µg/mL (≈ 18.7 µM).

What follows are compounds tested on Staphylococcus aureus (assay: Antibacterial activity against quinolone-resistant Staphylococcus aureus CCARM 3505 after 24 hrs by two-fold serial dilution method). Details: CCARM 3505, 24 h.
Type: functional
In short: as §1
For `Cc1ccc(-c2nn(-c3ccc([N+](=O)[O-])cc3[N+](=O)[O-])cc2/C=N/NC(=O)c2ccco2)cc1`, the MIC was greater than 64 µg/mL. `O=C(N/N=C/c1cn(-c2ccc([N+](=O)[O-])cc2[N+](=O)[O-])nc1-c1ccccc1Br)c1ccco1` was tested, and the MIC was greater than 64 µg/mL. Work on `N=C(N)N/N=C/c1cn(-c2ccc([N+](=O)[O-])cc2[N+](=O)[O-])nc1-c1ccccc1Cl` yielded an MIC of 4 µg/mL (≈ 9.33 µM).

What follows are compounds tested on Pseudomonas aeruginosa (assay: Antibacterial activity against Pseudomonas aeruginosa 2742 after 24 hrs by two-fold serial dilution method). Details: Pseudomonas aeruginosa, 2742, 24 h.
Type: functional
In short: as §2
For `Cc1ccc(-c2nn(-c3ccc([N+](=O)[O-])cc3[N+](=O)[O-])cc2/C=N/NC(=O)c2ccco2)cc1`, the MIC was greater than 64 µg/mL. `O=C(N/N=C/c1cn(-c2ccc([N+](=O)[O-])cc2[N+](=O)[O-])nc1-c1ccccc1Br)c1ccco1` gave an MIC greater than 64 µg/mL. With `N=C(N)N/N=C/c1cn(-c2ccc([N+](=O)[O-])cc2[N+](=O)[O-])nc1-c1ccccc1Cl` the MIC was greater than 64 µg/mL.

The compounds below were run on Mus musculus (assay: Antiinflammatory activity in mouse assessed as inhibition of xylene-induced ear edema at 50 mg/kg, ip administered 30 mins before xylene challenge relative to control). Details: not given.
Type: functional
In short: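 Mice received compound freshly dissolved in DMSO, 50 mg/kg ip at 0.05 mL/20 g body weight; vehicle controls got DMSO alone. After 30 min, 20 µL xylene was applied to the right ear. After a further 30 min, 7 mm plugs were cut from treated and untreated ears and edema taken as their weight difference. Result is % edema reduction versus vehicle controls.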
Work on `Cc1ccc(-c2nn(-c3ccc([N+](=O)[O-])cc3[N+](=O)[O-])cc2/C=N/NC(=O)c2ccco2)cc1` yielded an inhibition in vivo at 50 mg/kg of 36%. Compound `O=C(N/N=C/c1cn(-c2ccc([N+](=O)[O-])cc2[N+](=O)[O-])nc1-c1ccccc1Br)c1ccco1` has an inhibition in vivo at 50 mg/kg of 17.5%. With `N=C(N)N/N=C/c1cn(-c2ccc([N+](=O)[O-])cc2[N+](=O)[O-])nc1-c1ccccc1Cl` the inhibition in vivo at 50 mg/kg was 84.6%.

The compounds below were run on Streptococcus mutans (assay: Antibacterial activity against Streptococcus mutans 3065 after 24 hrs by two-fold serial dilution method). Details: Streptococcus mutans, 3065, 24 h.
Type: functional
In short: as §2
In the case of `Cc1ccc(-c2nn(-c3ccc([N+](=O)[O-])cc3[N+](=O)[O-])cc2/C=N/NC(=O)c2ccco2)cc1`, the MIC is reported as greater than 64 µg/mL. `O=C(N/N=C/c1cn(-c2ccc([N+](=O)[O-])cc2[N+](=O)[O-])nc1-c1ccccc1Br)c1ccco1` gave an MIC greater than 64 µg/mL. `N=C(N)N/N=C/c1cn(-c2ccc([N+](=O)[O-])cc2[N+](=O)[O-])nc1-c1ccccc1Cl` was tested, and the MIC was 16 µg/mL (≈ 37.3 µM).

What follows are compounds tested on Staphylococcus aureus (assay: Antibacterial activity against Staphylococcus aureus RN4220 after 24 hrs by two-fold serial dilution method). Details: RN4220, 24 h.
Type: functional
In short: as §1
Compound `Cc1ccc(-c2nn(-c3ccc([N+](=O)[O-])cc3[N+](=O)[O-])cc2/C=N/NC(=O)c2ccco2)cc1` has an MIC greater than 64 µg/mL. Work on `O=C(N/N=C/c1cn(-c2ccc([N+](=O)[O-])cc2[N+](=O)[O-])nc1-c1ccccc1Br)c1ccco1` yielded an MIC greater than 64 µg/mL. `N=C(N)N/N=C/c1cn(-c2ccc([N+](=O)[O-])cc2[N+](=O)[O-])nc1-c1ccccc1Cl` was tested, and the MIC was 4 µg/mL (≈ 9.33 µM).

The compounds below were run on Escherichia coli (assay: Antibacterial activity against Escherichia coli CCARM 1356 after 24 hrs by two-fold serial dilution method). Details: CCARM 1356, 24 h.
Type: functional
In short: as §2
With `Cc1ccc(-c2nn(-c3ccc([N+](=O)[O-])cc3[N+](=O)[O-])cc2/C=N/NC(=O)c2ccco2)cc1` the MIC was greater than 64 µg/mL. `O=C(N/N=C/c1cn(-c2ccc([N+](=O)[O-])cc2[N+](=O)[O-])nc1-c1ccccc1Br)c1ccco1` gave an MIC greater than 64 µg/mL. `N=C(N)N/N=C/c1cn(-c2ccc([N+](=O)[O-])cc2[N+](=O)[O-])nc1-c1ccccc1Cl` showed an MIC of 16 µg/mL (≈ 37.3 µM).
